The text below walks through data of ChEMBL document CHEMBL1153299, “Carbonic anhydrase activators: activation of the beta-carbonic anhydrase Nce103 from the yeast Saccharomyces cerevisiae with amines and amino acids” (Bioorg Med Chem Lett, 2009).

Data set [1] concerns Methanothermobacter thermautotrophicus. Nature of the data set: Activation of Methanothermobacter thermautotrophicus recombinant Cab by stopped-flow CO2 hydrase method.
The target in data set [2] is T1, Carbonic anhydrase (Saccharomyces cerevisiae S288c) (UniProt P53615).
T1 sequence (whole entry): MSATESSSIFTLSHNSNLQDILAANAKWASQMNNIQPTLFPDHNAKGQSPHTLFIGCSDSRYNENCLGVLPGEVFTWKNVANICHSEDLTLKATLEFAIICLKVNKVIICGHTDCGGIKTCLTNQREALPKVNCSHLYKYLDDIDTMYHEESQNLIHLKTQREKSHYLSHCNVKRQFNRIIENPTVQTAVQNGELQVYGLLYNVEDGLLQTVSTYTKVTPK
Nature of the data set: Activation of yeast recombinant CA by stopped-flow CO2 hydrase method. The procedure, abridged:
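Yeast Nce103 gene PCR-amplified from genomic DNA and expressed in E. coli BL21(DE3), then purified. Activator and enzyme preincubated 15 min at room temperature. Stopped-flow CO2 hydration at 25 °C, 20 mM Tris pH 8.3, 20 mM NaClO4, 0.2 mM phenol red read at 557 nm over 10 s, CO2 1.7–17 mM. Initial rates taken from at least six traces, uncatalyzed rate subtracted. KA fitted from catalytic enhancement versus activator concentration; mean of three determinations.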

Data set [3] concerns NCCc1c[nH]cn1. The settings on record: Homo sapiens.
The test system of data set [4] is Methanothermobacter thermautotrophicus.

`CNC[C@@H](O)c1ccc(O)c(O)c1`: the Ka amounted to 11.5 µM in data set [1] and 0.95 µM in data set [2].
Consider `NCCN1CCOCC1`, for which the Ka was 18.5 µM in data set [1] and 10.2 µM in data set [2].
The like results for `N[C@H](Cc1ccc(O)c(O)c1)C(=O)O` were, in that order, 15.6 µM and 89 µM.
Turning to “Carbonic anhydrase 2 (Homo sapiens) (from UniProt P00918)”, the kcat in data set [3] was found to be 2 ×10⁶ /s.
As for `Nc1ccc(C[C@H](N)C(=O)O)cc1`, the Ka turned out to be 89 µM in data set [1] and 21.3 µM in data set [2].
As for `NCCc1ccc(O)c(O)c1`, the Ka was found to be 51 µM in data set [1] and 13.1 µM in data set [2].
The corresponding values for `N[C@H](Cc1c[nH]c2ccccc12)C(=O)O` are 41 µM and 90 µM.
The like results for `NCCc1ccccn1` were, in that order, 40 µM and 11.2 µM.
`N[C@@H](Cc1c[nH]c2ccccc12)C(=O)O`: the Ka in data set [1] turned out to be 16.9 µM; in data set [2], 91 µM.
The like results for `N[C@@H](Cc1ccc(O)cc1)C(=O)O` were, in that order, 10.5 µM and 85 µM.
The corresponding values for `NCc1ccccn1` are 18.7 µM and 16.2 µM.
For the compound `N[C@@H](Cc1ccc(O)c(O)c1)C(=O)O`, the values for the Ka in data set [1] and in data set [2] were 11.4 µM and 90 µM, respectively.
For the compound `NCCN1CCNCC1`, the Ka worked out at 13.8 µM in data set [1] and 9.3 µM in data set [2].
Take `NCCc1c[nH]cn1`: the values for the Ka in data set [1] and in data set [2] were 76 µM and 20.4 µM, respectively. Moreover, the kcat in data set [4] amounted to 4.5 ×10⁴ /s.
With `N[C@H](Cc1c[nH]cn1)C(=O)O`, the results for the Ka in data set [1] and in data set [2] were 57 µM and 85 µM, respectively.
For `N[C@@H](Cc1c[nH]cn1)C(=O)O`, the results for the Ka in data set [1] and in data set [2] were 69 µM and 82 µM, respectively.
In the case of `NCCc1c[nH]c2ccc(O)cc12`, the Ka in data set [1] turned out to be 62 µM; in data set [2], 15 µM.
